L major viab: inhibitors of Leishmania major promastigote growth; Leishmania major promastigotes, resazurin fluorescence viability; inhibition, % at 10 µM; hit rate 9% among 200,000; AID 1063; in the data active = inhibition above about 50%;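 also: promastigotes grown with compound for 44 hours at 28 °C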
CHOP UPR activ: activators of apoptotic arm of unfolded protein response (CHOP); activation, % at 10 µM; CHO-CHOP luciferase reporter, UPR activation, luminescence; percent of tunicamycin response over DMSO baseline; AID 449763; hit rate 0.34% among 330,000;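 active = at 10 µM dose, activation of 40% or more, normalized to positive control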;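 also: 100% = tunicamycin at 10 µg/mL and 0% = DMSO alone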
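Test system: CHO CHOP reporter cells. Input: 500 CHO-CHOP cells per well. Medium: F12 with 10% FBS. Technique: luciferase luminescence. Measure: percent activation relative to tunicamycin control. Dosing: 10 µM compound, 0.5% DMSO. Timing: 16-18 h cell attachment, then 6 h compound exposure, 37 °C.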
Dynein cargo inh: blocks dynein driven cargo transport along microtubules; 3617.4 mouse cells, GR-EGFP nuclear translocation imaging; test concentration mostly 20 µM; stimulated with dexamethasone, 1 µM; active compounds read low; z-score, hits read low; hit rate 0.47% among 220,000;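 active = plate z-score of nuclear minus cytoplasmic receptor signal below a set negative limit, without overly bright fluorescence or cell loss, cut at about -3.5 in these data, passing the limit was not always enough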;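 also: z-score of nuclear minus cytoplasmic ring GR-EGFP intensity difference per well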
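Buffer or medium: tet-free, stripped-serum medium; reagent: dexamethasone at 1.0 µM final, 30 min; incubation: 48 h induction, 1 h compound, 30 min dex at 37 °C; measured by: formaldehyde fixation, Hoechst nuclear stain, 10x automated fluorescence imaging; read-out: nuclear-to-cytoplasmic GR-EGFP distribution per well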
T cruzi inh: T. cruzi replication inhibition; T. cruzi beta-gal in NIH3T3, luminescence, 90 h; inhibition, % (no concentration beside the values); hit rate 1.4% among 300,000; AID 1885;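 active = mean inhibition across valid replicates above about 55%, limit read from the data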;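 also: signal also drops with host cell toxicity which is not excluded here; 0% = plate median of DMSO wells and 100% = zero luminescence signal; higher percent means less beta-gal luminescence so fewer parasites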
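Test system: β-gal T. cruzi (Tulahuen C4) inside NIH/3T3 cells / Quantity: 5,000 cells/well / Measured by: luminescence from GalScreen with 0.05% NP40, read after 60 min / Medium: DMEM plus 2% FBS / Measure: parasite load inhibition, % / Reagent: Tulahuen C4 trypomastigotes, 5000/well / Schedule: co-culture of at least 90 h after 3 h attachment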
CHOP inh: CHOP inhibition in unfolded protein response | inhibition, % at 10 µM | CHO-K1 CHOP-promoter luciferase, tunicamycin-induced, 15-18 h | hit rate 3.8% among 220,000 | AID 2732;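 active = compounds that reduced the stress-induced luciferase reporter signal by more than about 70% of percent inhibition, limit read from the data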;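 also: 0% = tunicamycin plus vehicle and 100% = wells without tunicamycin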
UPR XBP1 act: activators of adaptive arm of unfolded protein response (XBP1). CHO-XBP1 luciferase reporter, IRE1-XBP1 UPR activation, luminescence; percent of tunicamycin response, DMSO as zero. activation, % at 20 µM. hit rate 0.33% among 330,000;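 active = versus positive control, 20 µM dose yields 30% or more activation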;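 also: 100% = tunicamycin at 10 µg/mL and 0% = DMSO only wells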
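Assay system: IRE1-XBP1 luciferase reporter CHO line. Input: 1000 cells/well. Buffer or medium: F12 with 10% serum. Doses: 20 µM, 1% DMSO. Times: overnight seeding at 37 °C, 6 h compound treatment at 37 °C. Technique: Steady-Glo luciferase glow luminescence, 10 min after reagent addition.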
* hit, by the source's call. Shown is part of a subset that was picked to be rich in hits.

CCC(=O)N1CCc2cc(S(=O)(=O)CCC(=O)Nc3cccc(C)n3)ccc21 was read as L major viab 55.7*, CHOP UPR activ 2.1, Dynein cargo inh 0.111, T cruzi inh -6.4, CHOP inh 6.6 and UPR XBP1 act -0.8.
For CN(CCCC(=O)N1CCN(c2ncccn2)CC1)S(=O)(=O)c1ccc(F)cc1 the results were CHOP UPR activ -1.9 and UPR XBP1 act 0.4.
`Fc1ccc(C2=Nn3c(nnc3-c3n[nH]c4c3CCC4)SC2)cc1` gave L major viab 51.2*, CHOP UPR activ 1.8, Dynein cargo inh -0.792, T cruzi inh 13.0, CHOP inh -15.5 and UPR XBP1 act 4.3.
O=CNCCCc1nc2ccccc2n1Cc1cccc2ccccc12 was read as L major viab 93.3*, CHOP UPR activ 1.3, Dynein cargo inh -0.00277, CHOP inh -4.2 and UPR XBP1 act -0.4.
Screening O=C(c1ccccc1NS(=O)(=O)c1ccc(F)cc1)N1CCOCC1 returned CHOP UPR activ -0.8, T cruzi inh 13.6 and UPR XBP1 act -6.7.
COc1ccc(F)c(CN2CCCC(CO)(Cc3cccc(Cl)c3)C2)c1 (configuration not stated) was read as CHOP UPR activ 0.4, T cruzi inh 31.2 and UPR XBP1 act -2.4.
`NC(CCCCc1ccccc1)c1cccc2ccccc12` (configuration not stated) gave CHOP UPR activ -1.9, T cruzi inh 10.7 and UPR XBP1 act -3.1.
Screening CCC(C(=O)Nc1cc(C(=O)Nc2cc(C)ccn2)ccc1Cl)c1ccccc1 (configuration not stated) returned L major viab 81.0*, CHOP UPR activ 2.8, Dynein cargo inh 0.14, T cruzi inh -0.3, CHOP inh 41.4 and UPR XBP1 act -0.1.
Cc1ccc(N2C(=O)N(CC(=O)Nc3ccc(C)c(C)c3)C(=O)C2C)cc1 (configuration not stated) was read as CHOP UPR activ -1.0, T cruzi inh -11.7 and UPR XBP1 act 1.3.
c1ccc2oc(-c3ccc(Nc4nc(N5CCCCC5)nc(N5CCOCC5)n4)cc3)nc2c1 was read as L major viab 73.7*, CHOP UPR activ 2.2, Dynein cargo inh 0.0201, T cruzi inh 15.5, CHOP inh 25.9 and UPR XBP1 act -2.7.
Screening CN(C)CCCN(C(=O)CCc1ccccc1)c1nc2ccc(F)cc2s1 returned L major viab 48.2, CHOP UPR activ 2.2, Dynein cargo inh 0.126, T cruzi inh 36.5, CHOP inh 17.6 and UPR XBP1 act 2.5.
CCc1nc(N2CCN(C(=O)c3ccco3)CC2)c2oc3ccccc3c2n1 was read as L major viab 82.7*, Dynein cargo inh 1.17, T cruzi inh -5.7 and CHOP inh -48.9.
For CCC(c1nnnn1Cc1ccc2c(c1)OCO2)N1CCN(c2ccc(OC)cc2)CC1 (configuration not stated) the results were L major viab 70.7*, CHOP UPR activ -2.3, Dynein cargo inh -0.645, T cruzi inh 14.2, CHOP inh 36.4 and UPR XBP1 act -0.2.
Fc1ccc(C(OCCCc2cnc[nH]2)c2ccc(F)cc2)cc1 was read as CHOP inh 4.9.
COc1ccc(CCNC(=O)CCc2cn(C)c3ccccc23)c(OC)c1OC was read as CHOP UPR activ 2.3, T cruzi inh -0.1 and UPR XBP1 act -5.0.
Screening COC(=O)c1ccccc1-c1ccc(C(c2c(C)[nH][nH]c2=O)c2c(C)[nH][nH]c2=O)o1 returned L major viab 100.2*, CHOP UPR activ 0.9, Dynein cargo inh 1.51, T cruzi inh -19.2, CHOP inh -78.0 and UPR XBP1 act -0.4.
For N#CC(C(=S)Nc1ccccc1)c1nc2ccccc2[nH]1 (configuration not stated) the results were CHOP UPR activ 38.4, Dynein cargo inh -0.543, T cruzi inh -21.0, CHOP inh -138.9 and UPR XBP1 act 8.2.
COc1ccc(C2c3[nH]c4ccccc4c3CCN2C(=O)c2cn3ccccc3n2)c(F)c1 (configuration not stated) was read as L major viab 53.0*, CHOP UPR activ 0.7, Dynein cargo inh 1.6, T cruzi inh 29.5, CHOP inh 9.6 and UPR XBP1 act -2.3.
For Cc1cccc(Nc2nc(N3CCCCC3)nc(N3CCCCC3)n2)c1 the results were L major viab 34.3, CHOP UPR activ 0.1, Dynein cargo inh -0.00268, T cruzi inh 29.4, CHOP inh -2.8 and UPR XBP1 act -2.1.
Screening S=C(NCCN1CCOCC1)Nc1cccc(Cl)c1 returned L major viab 4.0, CHOP UPR activ 1.9, Dynein cargo inh 1.9, T cruzi inh -3.9, CHOP inh 20.9 and UPR XBP1 act 0.2.
O=C(Cn1c(=O)oc2cc(S(=O)(=O)N3CCCC3)ccc21)Nc1cccc(C(F)(F)F)c1 was read as L major viab 99.9*, CHOP UPR activ -4.7, Dynein cargo inh -0.483, T cruzi inh -9.0, CHOP inh 53.3 and UPR XBP1 act -0.4.
CCOc1ncccc1C(=O)NCc1ccccc1 was read as L major viab 53.8*, CHOP UPR activ -0.2, Dynein cargo inh 0.1, T cruzi inh -0.2, CHOP inh 47.7 and UPR XBP1 act 0.1.
`COc1ccccc1NC(=O)c1ccc(S(=O)(=O)N(C)c2ccccc2OC)cc1` gave CHOP UPR activ 0.6 and UPR XBP1 act -2.6.
Screening O=C(O)c1ccc(N/N=C/c2ccc(-c3ccccc3)cc2)cc1 returned L major viab 6.1, Dynein cargo inh 0.332, T cruzi inh 4.6 and CHOP inh -12.0.
COC(=O)Cc1c(C)c2ccc(OC3CCCCC3=O)c(C)c2oc1=O (configuration not stated) was read as CHOP UPR activ 4.0, T cruzi inh 2.7 and UPR XBP1 act 2.5.
`O=C(c1cc2ccccc2o1)N1CCN(S(=O)(=O)c2ccccc2)CC1` gave CHOP UPR activ -0.4 and UPR XBP1 act -4.3.
Screening COc1ccc(-c2ccccc2NC(=O)C2CCCN(Cc3ccc(C)o3)C2)cc1 (configuration not stated) returned CHOP UPR activ -0.2, T cruzi inh 17.8 and UPR XBP1 act -5.7.
Nc1c(C(=O)NCc2ccc3c(c2)OCO3)c2nc3ccccc3nc2n1CCCN1CCOCC1 was read as L major viab 62.9*, CHOP UPR activ 0.0, Dynein cargo inh 0.151, T cruzi inh 18.2 and UPR XBP1 act 0.5.
`COC(=O)CCC(=O)N1CCC(CCC(=O)NCc2ccc(F)cc2)CC1` gave CHOP UPR activ -0.5, T cruzi inh -19.6 and UPR XBP1 act -4.7.

Bioassay records (PubChem BioAssay)
